SMILES strings stand for the structures.

The test system of one data set is CHO-MG. Put plainly: Cytotoxicity against PAT deficient CHO-MG cells after 48 hrs. In kind it is cell-based. To be noted: Cricetulus griseus. Put shortly: (§1)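 CHO and CHO-MG grown in RPMI with 10% FCS, glutamine, penicillin/streptomycin and 2 mM aminoguanidine; CHO-MG medium also has L-proline (2 µg/mL); 37 °C, 5% CO2. Cells plated at 1 × 10⁴ cells/mL and drug added after overnight incubation. After 48 h exposure, growth read as MTT formazan absorbance at 540 nm. IC50 is the concentration giving 50% reduction in relative growth; ratio is CHO-MG IC50 over CHO IC50.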

Data set [1] relates to L1210. Nature of the data set: Cytotoxicity against mouse L1210 cells after 48 hrs. The format is functional, cell-based. Conditions: L1210, 48 h. In short, it runs like this:
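L1210 cells in early to mid log phase, viability checked by trypan blue, grown in RPMI with 10% FCS, glutamine, antibiotics and 2 mM aminoguanidine at 37 °C, 5% CO2. Seeded at 6 × 10⁴ cells/mL with drug added at seeding. After 48 h exposure, growth read as MTT formazan at 540 nm. IC50 is the concentration reducing relative growth by 50%.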

A short description of data set [2]: Inhibition of [3H]spermidine uptake at PAT in mouse L1210 cells. In kind it is cell-based.
The test system of the next data set is CHO. Nature of the data set: Cytotoxicity against PAT active CHO cells after 48 hrs. The format is cell-based. Conditions: Cricetulus griseus. Put shortly: as §1
In data set [3] the test system is polyamine transporter (PAT). Nature of the data set: Ratio of IC50 for PAT deficient CHO-MG cells to IC50 for PAT active CHO cells. In kind it is cell-based, Cricetulus griseus. Conditions: chinese hamster, PAT-deficient CHO-MG cells and PAT-active CHO cells; read-out: Ratio IC50. Put shortly:
as §1

Data set [4] relates to FL5.12. Put plainly: Induction of apoptosis in mouse FL5.12A cells at 10 uM. The format is functional. Put shortly: (§2)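 FL5.12A pro-B cells in RPMI1640 with 10% heat-inactivated FCS, antibiotics and IL-3 (2, 0.1 or 0 ng/mL) at 37 °C, 5% CO2. Preincubated 24 h at 5 × 10⁶ cells/well, then given 10 µM compound with aminoguanidine for 24 h. Result is % annexin-positive cells; run in triplicate.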

Data set [5] concerns FL5.12. Put plainly: Induction of apoptosis in 2 ng/ml IL3-induced mouse FL5.12A cells at 10 uM. In kind it is functional. Put shortly:
as §2

Data set [6] has as its system FL5.12. Nature of the data set: Induction of apoptosis in 0.1 ng/ml IL3-induced mouse FL5.12A cells at 10 uM. The format is functional. Put shortly: as §2
In data set [7] the test system is FL5.12. Nature of the data set: Induction of apoptosis in mouse FL5.12A cells treated after DMSO shock at 10 uM in presence of spermidine. The format is functional. In short, it runs like this:
(§3)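 FL5.12A cells held 24 h at 2, 0.1 or 0 ng/mL IL-3 (5 × 10⁶ cells/well), treated overnight with or without spermidine (100 µM), then washed and exposed to 10% DMSO for 2 min. Washed twice in Hank's medium and incubated 2 h at 37 °C. Apoptosis read as % annexin-V-FITC-positive cells; run in duplicate.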

A short description of data set [8]: Induction of apoptosis in 2 ng/ml IL3-induced mouse FL5.12A cells treated after DMSO shock at 10 uM in presence of spermidine. In kind it is functional. Put shortly: (§4)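 FL5.12A pro-B cells in RPMI1640 with 10% heat-inactivated FCS and 1 mM aminoguanidine, 37 °C, 5% CO2. Preincubated 24 h at the stated IL-3 level (5 × 10⁶ cells/well), then dosed overnight with spermidine 100 µM. Washed, shocked 2 min in 10% DMSO, washed twice in Hank's, and held 2 h at 37 °C.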

Data set [9] deals with FL5.12. Nature of the data set: Induction of apoptosis in mouse FL5.12A cells at 10 uM after DMSO shock. The format is functional. Put shortly:
as §3

In data set [10] the test system is L1210. Nature of the data set: Cytotoxicity against mouse L1210 cells after 24 hrs in presence of spermidine. To be noted: L1210, 24 h. In kind it is functional, cell-based.
A short description of data set [11]: Induction of apoptosis in 0.1 ng/ml IL3-induced mouse FL5.12A cells at 10 uM after DMSO shock. The format is functional. In short, it runs like this: (§5)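 FL5.12A pro-B cells in RPMI1640 with 10% heat-inactivated FCS and 1 mM aminoguanidine, 37 °C, 5% CO2. Preincubated 24 h with IL-3 at the stated level (5 × 10⁶ cells/well), then dosed overnight without spermidine. Washed, shocked 2 min in 10% DMSO, washed twice with Hank's, and held 2 h at 37 °C.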

Data set [12] in a line: Induction of apoptosis in 0.1 ng/ml IL3-induced mouse FL5.12A cells treated after DMSO shock at 10 uM in presence of spermidine. In kind it is functional. Put shortly: as §4
A short description of data set [13]: Induction of apoptosis in 2 ng/ml IL3-induced mouse FL5.12A cells at 10 uM after DMSO shock. The format is functional. Put shortly:
as §5

Data set [14] concerns L1210. Nature of the data set: Cytotoxicity against mouse L1210 cells in presence of ODC inhibitor difluoromethylornithine. The format is functional, cell-based.
Data set [15] deals with L1210. Put plainly: Cytotoxicity against mouse L1210 cells after 24 hrs in presence of 100 uM spermidine. In kind it is functional, cell-based. To be noted: L1210, 24 h.
The subject of data set [16] is FL5.12. Nature of the data set: Induction of apoptosis in 2 ng/ml IL3-induced mouse FL5.12A cells at 10 uM in presence of spermidine. The format is functional. Put shortly:
(§6)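 FL5.12A cells held 24 h at 2, 0.1 or 0 ng/mL IL-3 (5 × 10⁶ cells/well), then treated with compound overnight with or without spermidine (100 µM). Apoptosis read as % annexin-V-FITC-positive cells by flow cytometry; run in duplicate.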

Data set [17] deals with FL5.12. Put plainly: Induction of apoptosis in 0.1 ng/ml IL3-induced mouse FL5.12A cells at 10 uM in presence of spermidine. In kind it is functional. In short, it runs like this:
as §6

The subject of data set [18] is FL5.12. Nature of the data set: Induction of apoptosis in mouse FL5.12A cells at 10 uM in presence of spermidine. The format is functional. Put shortly:
as §6

A short description of data set [19]: Chemical stability in phosphate buffer assessed as degraded compound after 48 hrs. In kind it is physicochemical. Conditions: read-out: Activity. Put shortly:
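NMR in phosphate buffer, pD 7.4, in D2O; sample held 48 h at 37 °C, then the fraction of conjugate degraded was read.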

Consider `NCCCCNCCCCNCc1ccccc1`, for which the IC50 – broadly, the concentration at which inhibition is half-maximal – in the data set with CHO-MG was > 1000 µM; in the data set with L1210 [1], 36.3 µM. Also, affinity in [2] was put at a Ki of 4.5 µM.

As for `O=C(O)CCCc1ccc(N(CCCl)CCCl)cc1` [CHLORAMBUCIL], the IC50 in the data set with CHO was found to be 84.5 µM; with CHO-MG, 111 µM; with L1210 [1] it was 14.1 µM. The selectivity ratio in data set [3] amounted to 1.32. The Ki (in general, the dissociation constant of the complex between target and ligand, obtained from inhibition or displacement) in data set [2] was > 150 µM.

Regarding `N=C(N)NN` [PIMAGEDINE], the results for the Activity with FL5.12 [4], in the data set on FL5.12 [5] and in the data set on FL5.12 [6] were 79.69%, 5.17% and 3.72%, respectively.

Take `NCCCCNCCCN` [SPERMIDINE]: the Activity came out at 58.16% in the data set with FL5.12 [4], 5.52% in the data set with FL5.12 [5] and 6.07% in the data set on FL5.12 [6].

Regarding `Cl.NCCCCNCCCCNCc1c2ccccc2c(CNCCCCNCCCCN)c2ccccc12`, the Activity came out at 8.64% with FL5.12 [4]; 16.69% in the data set on FL5.12 [7]; 12.9% in data set [8]; 67.53% in the data set with FL5.12 [9]; 56.7% in data set [11]; 5.56% in the data set on FL5.12 [5]. Besides, the Activity in data set [12] was 10.2%; in data set [13], 44.7%; with FL5.12 [6] it was 6.07%. Also, the 50% inhibitory concentration (IC50) is 0.045 µM in the data set with CHO; > 100 µM in the data set on CHO-MG; 0.78 µM in the data set with L1210 [1]; 5.52 µM in the data set on L1210 [10]; 0.22 µM with L1210 [14]. The selectivity ratio in data set [3] was > 2220. This compound came in with a Ki in [2] of 0.39 µM.

With `NCCCCNCCCNCc1ccc(N(CCCl)CCCl)cc1`, the IC50 is > 100 µM in the data set on CHO, > 100 µM in the data set on CHO-MG, 6.53 µM with L1210 [1] and 7.83 µM in the data set on L1210 [10]. In addition, the selectivity ratio in data set [3] was 1. In data set [2], the affinity, expressed as Ki, was 2.66 µM.

As for `NCCCNCCCCNCc1ccc(N(CCCl)CCCl)cc1`, the IC50 is > 100 µM in the data set with CHO, > 100 µM with CHO-MG, 8.14 µM in the data set on L1210 [1] and 8.13 µM in the data set with L1210 [10]. Further, the selectivity ratio in data set [3] is 1. Further, the Ki in [2] is 12.4 µM.

As to `NCCCCNCCCCNCc1ccc(CNCCCCNCCCCN)cc1`, the IC50 with CHO was 0.074 µM; with CHO-MG, 50.2 µM; in the data set with L1210 [1] it was 0.16 µM; in the data set on L1210 [10] it was 6.89 µM; in the data set with L1210 [14], 0.36 µM. The selectivity ratio in data set [3] was 677. Besides, affinity in data set [2] was put at a Ki of 0.52 µM.

Consider `Cl.Cl.NCCCCNCc1c2ccccc2cc2ccccc12`, for which the Activity was >95% in the data set with FL5.12 [4]; 47.28% in the data set with FL5.12 [16]; 35.59% in the data set with FL5.12 [17]; >95% in the data set on FL5.12 [5]; >95% in the data set on FL5.12 [6]; 35.32% in the data set with FL5.12 [18]. In addition, the results for the IC50 in the data set on CHO, with L1210 [15] and with L1210 [14] were 7.7 µM, 6.96 µM and 9.78 µM, respectively. Besides, in [3], the selectivity ratio was found to be 1. This compound also yielded a Ki in data set [2] of 32.2 µM.

As to `NCCCCNCCCCNCc1ccc(N(CCCl)CCCl)cc1`, the IC50 in the data set with CHO is > 100 µM; in the data set on CHO-MG it was > 100 µM; in the data set with L1210 [1] it was 35.4 µM; in the data set on L1210 [10] it was 31.1 µM. The selectivity ratio in data set [3] came out at 1. For the same compound, the degraded at 48 h in data set [19] is 89%. This compound had a Ki in [2] of 5.97 µM.

Turning to `NCCCCNCCCCNCc1cccc2ccccc12`, the IC50 with CHO is 0.6 µM; in the data set with L1210 [14], 0.43 µM. In addition, in data set [3], the selectivity ratio was > 164. This compound also displayed a Ki in [2] of 3.8 µM.

As to `Cl.NCCCCNCCCCNCc1c2ccccc2cc2ccccc12`, the Activity in the data set with FL5.12 [4] was >95%; in the data set with FL5.12 [16] it was 37.3%; with FL5.12 [17], 33.87%; in the data set with FL5.12 [5], 67.71%; in the data set on FL5.12 [6], 80.41%; in the data set with FL5.12 [18], 46.2%. Moreover, the selectivity ratio in data set [3] stood at 148. For the same compound, the values for the half-inhibitory concentration (IC50) with L1210 [10] and in the data set on L1210 [14] were 0.83 µM and 0.09 µM, respectively. The compound also yielded a Ki in data set [2] of 1.8 µM.

For the compound `NCCCCNCCCCNCc1ccc(CNCCCCNCCCCN)c2ccccc12`, the IC50 in the data set on CHO is 0.12 µM; in the data set with CHO-MG, > 100 µM; in the data set with L1210 [1], 0.25 µM; with L1210 [10] it was 6.42 µM. In data set [3], the selectivity ratio was > 833. The Ki in [2] came out at 0.17 µM.
